Experimental data from ChEMBL document CHEMBL4706770, “SD-91 as A Potent and Selective STAT3 Degrader Capable of Achieving Complete and Long-Lasting Tumor Regression” (ACS Med Chem Lett, 2021).
Active and inactive are the calls of the source. The calls are words filed in the database; no cut-off is given here.

Legend:
[1] = biological target: T1, Signal transducer and activator of transcription 3 (Homo sapiens, UniProt P40763); assay: Binding affinity to human recombinant STAT3 assessed as dissociation constant incubated for 15 mins by biolayer interferometry
T1 sequence (P40763 whole entry, the tested form may be a part): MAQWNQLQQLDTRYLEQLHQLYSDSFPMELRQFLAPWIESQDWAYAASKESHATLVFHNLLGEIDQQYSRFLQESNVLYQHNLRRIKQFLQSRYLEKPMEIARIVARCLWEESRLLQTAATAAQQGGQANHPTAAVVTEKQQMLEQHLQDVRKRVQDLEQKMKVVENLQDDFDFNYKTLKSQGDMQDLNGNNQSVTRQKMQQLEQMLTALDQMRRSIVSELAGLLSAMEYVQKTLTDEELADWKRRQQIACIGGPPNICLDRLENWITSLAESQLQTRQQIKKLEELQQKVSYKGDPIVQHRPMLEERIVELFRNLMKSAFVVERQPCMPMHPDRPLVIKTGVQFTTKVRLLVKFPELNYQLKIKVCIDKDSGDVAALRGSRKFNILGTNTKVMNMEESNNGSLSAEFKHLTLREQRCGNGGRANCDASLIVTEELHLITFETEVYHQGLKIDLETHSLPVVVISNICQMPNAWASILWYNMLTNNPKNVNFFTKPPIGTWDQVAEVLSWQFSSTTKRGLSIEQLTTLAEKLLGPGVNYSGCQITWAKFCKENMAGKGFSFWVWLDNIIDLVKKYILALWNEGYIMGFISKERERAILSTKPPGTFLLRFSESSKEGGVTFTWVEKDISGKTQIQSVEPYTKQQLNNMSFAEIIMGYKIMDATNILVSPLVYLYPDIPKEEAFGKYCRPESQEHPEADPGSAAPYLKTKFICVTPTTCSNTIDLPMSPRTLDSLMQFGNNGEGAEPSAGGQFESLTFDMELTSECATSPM
Procedure, shortened: (§1)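 Biolayer interferometry with recombinant human STAT1, STAT2, STAT3, STAT4, STAT5A, STAT5B or STAT6 proteins containing their SH2 domain. Compound run in 2× serial dilutions from 200 nM. Kd taken from steady-state fitting of equilibrium responses against concentration using a 1:1 binding model.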

[2] = biological target: T2, Signal transducer and activator of transcription 5A (Homo sapiens, UniProt P42229); assay: Binding affinity to human recombinant STAT5A assessed as dissociation constant incubated for 15 mins by biolayer interferometry; procedure, shortened: as §1
T2 sequence (P42229 whole entry): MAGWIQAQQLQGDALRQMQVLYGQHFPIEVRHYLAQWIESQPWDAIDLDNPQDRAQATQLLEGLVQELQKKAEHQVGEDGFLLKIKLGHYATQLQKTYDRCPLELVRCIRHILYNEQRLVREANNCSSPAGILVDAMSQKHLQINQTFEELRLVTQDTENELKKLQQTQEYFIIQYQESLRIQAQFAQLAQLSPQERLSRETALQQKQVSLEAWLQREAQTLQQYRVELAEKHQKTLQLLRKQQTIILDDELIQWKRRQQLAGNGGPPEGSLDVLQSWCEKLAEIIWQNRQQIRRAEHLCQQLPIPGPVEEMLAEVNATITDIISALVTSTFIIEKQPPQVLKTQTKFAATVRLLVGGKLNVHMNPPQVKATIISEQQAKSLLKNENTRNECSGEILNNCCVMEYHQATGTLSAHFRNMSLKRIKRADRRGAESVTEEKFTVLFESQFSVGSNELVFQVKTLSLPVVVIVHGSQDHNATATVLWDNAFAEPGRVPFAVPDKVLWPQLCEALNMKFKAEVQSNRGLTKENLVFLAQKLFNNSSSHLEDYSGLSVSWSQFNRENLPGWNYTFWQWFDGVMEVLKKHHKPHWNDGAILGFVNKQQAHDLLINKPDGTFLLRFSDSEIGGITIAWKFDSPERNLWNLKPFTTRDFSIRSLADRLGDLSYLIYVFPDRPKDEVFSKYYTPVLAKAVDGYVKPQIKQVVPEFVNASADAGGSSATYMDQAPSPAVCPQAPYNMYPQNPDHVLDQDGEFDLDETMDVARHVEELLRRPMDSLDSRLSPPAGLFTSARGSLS

Mus musculus [3] = assay: In vivo induction of STAT3 degradation in SCID mouse xenografted with human MOLM16 cells assessed as reduction in STAT3 in tumor tissue at 50 mg/kg, iv measured after 24 hrs by immunoblotting analysis; assay type: functional, organism-based
Procedure, shortened: (§2)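 SCID mice bearing MOLM-16 tumors given a single iv dose of 50 mg/kg or dosing vehicle. Tumor lysates immunoblotted for STAT3, STAT1 and STAT6 at time points from 1 h to at least 24 h.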

Mus musculus [4] = assay: In vivo induction of STAT3 degradation in SCID mouse xenografted with human SU-DHL-1 cells assessed as reduction in total STAT3 level in tumor tissue at 50 mg/kg, iv measured after 24 hrs by immunoblotting analysis; assay type: functional, organism-based
Procedure, shortened: (§3)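 SCID mice bearing MOLM-16 or SU-DHL-1 xenografts given a single iv dose of 50 mg/kg or dosing vehicle. Tumor lysates immunoblotted for p-STAT3 Y705 and total STAT3 at time points up to 48 h (MOLM-16) and 24 h (SU-DHL-1).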

[5] = biological target: T1, Signal transducer and activator of transcription 3; assay: Induction of STAT3 degradation in human MOLM-16 cells assessed as decrease in STAT3 level at 1 uM incubated for 4 hrs by proteomic analysis; assay type: cell-based; conditions: MOLM16
Procedure, shortened: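 MOLM-16 cells treated with 1 or 10 μM for 4 h. Protein levels measured by quantitative proteomics across more than 7000 proteins.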

Mus musculus [6] = assay: In vivo induction of STAT3 degradation in SCID mouse xenografted with human MOLM16 cells assessed as reduction in phosphorylated STAT3 level in tumor tissue at 50 mg/kg, iv measured after 24 hrs by immunoblotting analysis; assay type: functional, organism-based; procedure, shortened: as §3
[7] = Drug metabolism buffer pH 4 assessed as conversion to 5-amino-4-(4-(8-((5S,8S,10aR)-8-((S)-5-amino-1-(benzhydrylamino)-1,5-dioxopentan-2-ylcarbamoyl)-6-oxo-5-(5-(phosphonocarbonyl)-1H-indole-2-carboxamido)octahydropyrrolo[1,2-a][1,5]diazocin-3(4H)-yl)-8-oxooct-1-ynyl)-1-oxoisoindolin-2-yl)-5-oxopentanoic acid measured upto 100 hrs by LC/MS/MS analysis; conditions: time hrs <=100
Procedure, shortened: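 Parent compound incubated in buffer at pH 4 or pH 8, at room temperature or 37 °C. Percentages of the parent, the hydrolysis product and the glutarimide ring-opened product followed over time, up to 96 h.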

[8] = biological target: T3, Protein cereblon/Signal transducer and activator of transcription 3 (Homo sapiens, UniProt P40763+Q96SW2); assay: Protac activity at CRBN/STAT3 in human MOLM-16 cells assessed as degradation of STAT3 incubated for 4 hrs by western blot analysis; assay type: cell-based; conditions: molm16
Procedure, shortened: (§4)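 Cells treated 4 h with compounds across 25 nM to 100 μM; STAT proteins detected by Western blot with GAPDH as loading control; STAT3 DC50 estimated by densitometry of STAT3 relative to GAPDH. Applies to MOLM-16 for all STATs, and to SU-DHL-1 and SUP-M2 for STAT3.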
Target sequence in this assay (P40763 whole entry): as the sequence (P40763 whole entry, the tested form may be a part) above
Target sequence in this assay (Q96SW2 whole entry): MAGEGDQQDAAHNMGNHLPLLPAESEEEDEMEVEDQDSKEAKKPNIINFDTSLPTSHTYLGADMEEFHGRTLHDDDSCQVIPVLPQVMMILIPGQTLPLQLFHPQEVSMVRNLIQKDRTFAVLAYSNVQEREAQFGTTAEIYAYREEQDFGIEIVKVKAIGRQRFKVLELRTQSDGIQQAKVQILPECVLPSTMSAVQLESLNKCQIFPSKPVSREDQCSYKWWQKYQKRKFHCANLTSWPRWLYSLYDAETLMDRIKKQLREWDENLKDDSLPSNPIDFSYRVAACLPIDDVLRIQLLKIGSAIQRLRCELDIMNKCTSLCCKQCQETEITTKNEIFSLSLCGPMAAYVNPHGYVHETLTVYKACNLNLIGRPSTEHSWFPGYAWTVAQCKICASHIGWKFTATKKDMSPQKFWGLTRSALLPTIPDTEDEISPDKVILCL

[9] = biological target: T4, Protein cereblon/Signal transducer and activator of transcription 5A (Homo sapiens) (UniProt P42229+Q96SW2); assay: Protac activity at CRBN/STAT5 in human MOLM16 cells assessed as STAT5 degradation at 0.25 to 100 uM incubated for 4 hrs by Western blot analysis; assay type: cell-based; conditions: dose 0.25-100 µM; procedure, shortened: as §4
T4 sequence (Q96SW2 whole entry, looked up, one chain of several): as the sequence (Q96SW2 whole entry) above

[10] = biological target: T4, Protein cereblon/Signal transducer and activator of transcription 5A (Homo sapiens); assay: Protac activity at CRBN/STAT5 in human SU-DHL-1 cells […] at 0.25 to 100 uM incubated for 4 hrs by Western blot analysis; assay type: cell-based; conditions: dose lower 0.25 µM
[11] = biological target: Protein cereblon/Signal transducer and activator of transcription 1-alpha/beta (Homo sapiens) (UniProt P42224+Q96SW2); assay: Protac activity at CRBN/STAT1 in human SU-DHL-1 cells […] at 0.25 to 100 uM incubated for 4 hrs by Western blot analysis; assay type: cell-based; conditions: dose lower 0.25 µM
[12] = biological target: T3, Protein cereblon/Signal transducer and activator of transcription 3; assay: In vivo protac activity at CRBN/STAT3 degradation in SCID mouse xenografted with human MOLM16 cells assessed as reduction in STAT3 in tumor tissue at 50 mg/kg, iv measured after 24 hrs by immunoblotting analysis; assay type: functional, organism-based; procedure, shortened: as §2
Target sequence in this assay (P40763 2-770 limits assumed): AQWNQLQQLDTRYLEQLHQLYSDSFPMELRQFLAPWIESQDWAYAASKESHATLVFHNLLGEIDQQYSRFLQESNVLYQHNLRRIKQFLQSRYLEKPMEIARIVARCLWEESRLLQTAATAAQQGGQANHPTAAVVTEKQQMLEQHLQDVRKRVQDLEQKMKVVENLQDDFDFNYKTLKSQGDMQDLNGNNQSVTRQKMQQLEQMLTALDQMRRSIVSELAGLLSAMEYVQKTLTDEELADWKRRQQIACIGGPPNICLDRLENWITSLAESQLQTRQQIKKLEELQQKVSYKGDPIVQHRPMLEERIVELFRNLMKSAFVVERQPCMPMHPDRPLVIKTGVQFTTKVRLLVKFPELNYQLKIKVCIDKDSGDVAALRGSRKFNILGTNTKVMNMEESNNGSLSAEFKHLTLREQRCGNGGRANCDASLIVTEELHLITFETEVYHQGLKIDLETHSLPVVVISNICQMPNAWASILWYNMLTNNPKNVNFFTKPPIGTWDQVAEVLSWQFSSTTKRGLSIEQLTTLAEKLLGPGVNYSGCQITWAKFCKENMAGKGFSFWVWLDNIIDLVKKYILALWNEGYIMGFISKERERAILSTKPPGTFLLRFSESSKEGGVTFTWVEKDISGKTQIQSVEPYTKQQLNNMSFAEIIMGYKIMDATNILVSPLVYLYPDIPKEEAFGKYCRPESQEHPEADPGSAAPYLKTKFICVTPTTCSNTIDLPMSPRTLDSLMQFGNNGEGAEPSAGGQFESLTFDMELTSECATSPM
Target sequence in this assay (Q96SW2 whole entry partner): as the sequence (Q96SW2 whole entry) above

[13] = biological target: Protein cereblon/Signal transducer and activator of transcription 6 (Homo sapiens) (UniProt P42226+Q96SW2); assay: Protac activity at CRBN/STAT6 in human SU-DHL-1 cells assessed as STAT6 degradation at 0.25 to 100 uM incubated for 4 hrs by Western blot analysis; assay type: cell-based; conditions: dose 0.25-100 µM
Protein cereblon/Signal transducer and activator of transcription 6 (Homo sapiens), sequence (P42226 2-847 limits assumed): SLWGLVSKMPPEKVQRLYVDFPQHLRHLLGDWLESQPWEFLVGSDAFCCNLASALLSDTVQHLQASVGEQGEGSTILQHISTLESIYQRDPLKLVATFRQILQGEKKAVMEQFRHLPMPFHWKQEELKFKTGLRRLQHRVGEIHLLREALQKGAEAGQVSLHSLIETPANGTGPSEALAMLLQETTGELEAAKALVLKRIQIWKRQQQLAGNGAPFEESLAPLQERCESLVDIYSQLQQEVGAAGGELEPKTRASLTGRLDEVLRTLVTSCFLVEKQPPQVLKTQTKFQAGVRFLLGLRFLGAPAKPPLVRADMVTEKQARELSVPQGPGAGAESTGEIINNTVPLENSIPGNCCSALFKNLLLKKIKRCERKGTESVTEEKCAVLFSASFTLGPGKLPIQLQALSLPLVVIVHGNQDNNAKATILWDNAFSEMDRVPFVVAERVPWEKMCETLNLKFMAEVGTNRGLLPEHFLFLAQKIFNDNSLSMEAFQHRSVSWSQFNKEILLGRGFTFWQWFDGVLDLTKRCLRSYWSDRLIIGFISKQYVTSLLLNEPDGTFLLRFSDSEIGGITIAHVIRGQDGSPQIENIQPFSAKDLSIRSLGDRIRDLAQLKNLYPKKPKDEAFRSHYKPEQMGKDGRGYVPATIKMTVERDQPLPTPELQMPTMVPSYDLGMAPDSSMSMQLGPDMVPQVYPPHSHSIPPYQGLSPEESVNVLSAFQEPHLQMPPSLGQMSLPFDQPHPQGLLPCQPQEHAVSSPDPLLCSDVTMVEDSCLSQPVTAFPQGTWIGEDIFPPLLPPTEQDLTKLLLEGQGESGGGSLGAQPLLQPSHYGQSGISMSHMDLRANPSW
Protein cereblon/Signal transducer and activator of transcription 6 (Homo sapiens), sequence (Q96SW2 whole entry partner): as the sequence (Q96SW2 whole entry) above

[14] = biological target: T3, Protein cereblon/Signal transducer and activator of transcription 3; assay: Protac activity at CRBN/STAT3 in human SU-DHL-1 cells assessed as degradation of STAT3 incubated for 4 hrs by western blot analysis; assay type: cell-based; procedure, shortened: as §4
Target sequence in this assay (P40763 whole entry): as the sequence (P40763 whole entry, the tested form may be a part) above
Target sequence in this assay (Q96SW2 whole entry): as the sequence (Q96SW2 whole entry) above

NC(=O)CC[C@H](NC(=O)[C@@H]1CC[C@@H]2CCN(C(=O)CCCCCC#Cc3cccc4c3CN(C3CCC(=O)NC3=O)C4=O)C[C@H](NC(=O)c3cc4cc(C(=O)P(=O)(O)O)ccc4[nH]3)C(=O)N21)C(=O)NC(c1ccccc1)c1ccccc1 (some centres undefined)
Kd [1]: 0.028 µM | Kd [2]: > 0.01 µM | Activity (Mus musculus [3]): Active | Activity (Mus musculus [4]): Active | Activity [5]: Active | Activity (Mus musculus [6]): Active

NC(=O)CC[C@H](NC(=O)[C@@H]1CC[C@@H]2CCN(C(=O)CCCCCC#Cc3cccc4c3CN(C3CCC(=O)NC3=O)C4=O)C[C@H](NC(=O)c3cc4cc(C(F)(F)P(=O)(O)O)ccc4[nH]3)C(=O)N21)C(=O)NC(c1ccccc1)c1ccccc1 (some centres undefined)
Drug metabolism [7]: Metabolite not detected | DC50 [8]: 0.38 µM | Activity [9]: inactive | Activity [10]: inactive | Activity [11]: inactive | Activity [12]: Active | Activity [13]: inactive | DC50 [14]: 0.061 µM
